The source of these data is ChEMBL document CHEMBL1135551, “N-Acylvanillamides: development of an expeditious synthesis and discovery of new acyl templates for powerful activation of the vanilloid receptor” (J Med Chem, 2002).

Assay [1] addresses T1, Transient receptor potential cation channel subfamily V member 1 (Homo sapiens, UniProt Q8NER1). Description: Percent absolute effect obtained with ionomycin, measured by the entry of [Ca2+] into human embryonic kidney HEK293 cells overexpressing hVR1. In kind it is functional, cell-based. An outline of the steps:
(§1)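 HEK-293 cells overexpressing human VR1, grown in MEM with nonessential amino acids, 10% FCS, 0.2 mM glutamine at 37 °C; plated on poly-L-lysine a day before. Cells loaded 2 h at 25 °C with 4 µM Fluo-3 methyl ester, washed, trypsinized, suspended in Tyrode pH 7.4 without BSA.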

In assay [2] the target is T1, Transient receptor potential cation channel subfamily V member 1. Briefly: Concentration necessary to induce a relative half-maximal response measured by the entry of [Ca2+] into human embryonic kidney HEK293 cells overexpressing the human VR1. In kind it is functional, cell-based. An outline of the steps:
as §1

T1 sequence (Q8NER1 whole entry): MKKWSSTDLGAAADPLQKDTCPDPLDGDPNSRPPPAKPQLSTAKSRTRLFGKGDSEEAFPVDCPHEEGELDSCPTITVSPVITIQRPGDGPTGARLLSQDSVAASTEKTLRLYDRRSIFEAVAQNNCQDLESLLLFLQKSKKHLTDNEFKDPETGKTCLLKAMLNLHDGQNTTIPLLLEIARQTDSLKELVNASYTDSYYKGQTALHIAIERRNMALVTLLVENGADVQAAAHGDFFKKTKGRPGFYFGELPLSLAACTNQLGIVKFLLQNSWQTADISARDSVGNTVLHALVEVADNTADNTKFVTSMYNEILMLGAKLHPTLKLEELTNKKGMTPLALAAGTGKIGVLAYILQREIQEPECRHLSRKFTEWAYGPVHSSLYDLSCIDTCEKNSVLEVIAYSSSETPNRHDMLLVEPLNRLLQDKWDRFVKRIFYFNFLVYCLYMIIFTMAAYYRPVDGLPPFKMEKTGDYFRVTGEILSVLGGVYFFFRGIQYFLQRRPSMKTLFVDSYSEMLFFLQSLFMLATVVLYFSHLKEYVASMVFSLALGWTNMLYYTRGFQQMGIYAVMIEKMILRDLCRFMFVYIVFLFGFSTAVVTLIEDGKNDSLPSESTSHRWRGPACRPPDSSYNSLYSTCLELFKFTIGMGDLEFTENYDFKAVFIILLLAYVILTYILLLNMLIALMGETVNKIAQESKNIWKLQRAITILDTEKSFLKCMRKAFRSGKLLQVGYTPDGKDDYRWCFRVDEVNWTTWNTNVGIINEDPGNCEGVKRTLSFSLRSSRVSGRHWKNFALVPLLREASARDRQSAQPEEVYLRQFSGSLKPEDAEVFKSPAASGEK

Turning to `COc1cc(CNC(=O)CC[C@H](C)[C@@H]2CC[C@H]3[C@@H]4[C@@H](O)C[C@H]5C[C@@H](O)CC[C@@]5(C)[C@H]4C[C@@H](O)[C@]32C)ccc1O`, the Response in assay [1] was found to be 5.8%.
As usually defined, the EC50 is the midpoint of the concentration-response curve. In turn, `C=C(C)[C@@H]1CC[C@]2(C(=O)NCc3ccc(O)c(OC)c3)CC[C@]3(C)[C@H](CC[C@@H]4[C@@]5(C)CC[C@H](O)C(C)(C)[C@@H]5CC[C@]43C)[C@@H]12` had an EC50 in assay [2] of 126 nM. The same compound returned a Response in assay [1] of 88.6%.
The compound `CCCCCC[C@@H](O)C/C=C\CCCCCCCC(=O)NCc1ccc(O)c(OC)c1` gave an EC50 in assay [2] of 3.16 nM. In assay [1], this compound showed a Response of 85%.
As to `COc1cc(CNC(=O)[C@H]2[C@@H](C=C(C)C)C2(C)C)ccc1O`, the EC50 in assay [2] is 200 nM. Also, the Response in assay [1] came to 85%.
Regarding `COc1cc(CNC(=O)/C=C(\C)CCC=C(C)C)ccc1O`, in assay [2], the half-maximal effective concentration (EC50) is 39.8 nM. In assay [1], the Response was found to be 70.9%.
Turning to `COc1cc(CNC(=O)/C=C(C)/C=C/C=C(C)/C=C/C2=C(C)CCCC2(C)C)ccc1O`, the EC50 in assay [2] is 3.98 nM. The compound also yielded a Response in assay [1] of 92.6%.
The compound `COc1cc(CNC(=O)CCCCCCCC/C=C/CCCCCCCCC(=O)NCc2ccc(O)c(OC)c2)ccc1O` showed an EC50 in assay [2] of 1.58 nM. Also, the Response in assay [1] is 85.7%.
Regarding `CCCCCCCC[C@H]1C[C@H]1CCCCCCCCCCCC(=O)NCc1ccc(O)c(OC)c1`, in assay [2], the response was half-maximal at 79.4 nM (EC50). In addition, the Response in assay [1] came out at 91%.
For the compound `COc1cc(CNC(=O)[C@]23CC[C@@H](C)[C@H](C)[C@H]2C2=CC[C@@H]4[C@@]5(C)CC[C@H](O)C(C)(C)[C@@H]5CC[C@@]4(C)[C@]2(C)CC3)ccc1O`, the Response in assay [1] came out at 14.3%.
`CCCCCCCC/C=C\CCCCCCCC(=O)NCc1ccc(O)c(OC)c1` [OLVANIL] showed an EC50 in assay [2] of 0.501 nM. Moreover, the Response in assay [1] stood at 67.2%.
The compound `C=CCCCCCCCCC(=O)NCc1ccc(O)c(OC)c1` gave an EC50 in assay [2] of 2 nM. The compound also had a Response in assay [1] of 85%.
For `C=C(C(=O)NCc1ccc(O)c(OC)c1)[C@H]1CC[C@]2(C)CCC[C@](C)(O)[C@H]2C1`, a half-maximal response in assay [2] (EC50) required 200 nM. The same compound registered a Response in assay [1] of 78.9%.
`COc1cc(CNC(=O)C2CC2(C)CCCC(C)CCCC(C)CCCC(C)C)ccc1O` (configuration not stated) had an EC50 in assay [2] of 2.51 nM. Moreover, the Response in assay [1] stood at 91.2%.
`CCCCCC/C=C/C#CCCCCCCCC(=O)NCc1ccc(O)c(OC)c1` had an EC50 in assay [2] of 1.26 nM. The same compound had a Response in assay [1] of 70.7%.
In assay [2], `CCCCCCC(=O)CCCCCCCCCCC(=O)NCc1ccc(O)c(OC)c1` showed an EC50 of 6.31 nM. In assay [1], this compound gave a Response of 67%.
In assay [2], `CCCCCCCC[C@@H]1C[C@@H]1CCCCCCCC(=O)NCc1ccc(O)c(OC)c1` gave an EC50 of 1.26 nM. The Response in assay [1] turned out to be 86.7%.
In assay [1], `COc1cc(CNC(=O)CCCC/C=C/C(C)C)ccc1O` registered a Response of 65.4%.
Turning to `CCCCC/C=C\C/C=C\C/C=C\C/C=C\CCCC(=O)NCc1ccc(O)c(OC)c1`, it took 0.501 nM to reach a half-maximal effect in assay [2] (EC50). The Response in assay [1] was 74.8%.
On the same counts, the results for `CCCCCCCC/C=C\CCCCCCCCCCC(=O)NCc1ccc(O)c(OC)c1` are 3.16 nM and 91.4%.
Compound `C=C(C)[C@H]1CC=C(C(=O)NCc2ccc(O)c(OC)c2)CC1` gave an EC50 in assay [2] of 794 nM. The Response in assay [1] was determined as 74.5%.
In assay [1], `C/C=C/C=C/C(=O)NCc1ccc(O)c(OC)c1` gave a Response of 34.6%.
`CCCCCCCCCCCCCCCCCC(=O)NCc1ccc(O)c(OC)c1` came in with a Response in assay [1] of 32.4%.
The compound `COc1cc(CNC(=O)[C@@]2(C)CCC[C@@]3(C)[C@H]2CC=C2C=C(C(C)C)CC[C@@H]23)ccc1O` registered a Response in assay [1] of 37.5%.
On the same count and under the same terms, with `CCCCCC[C@H](C/C=C\CCCCCCCC(=O)NCc1ccc(O)c(OC)c1)OC(C)=O` the figure was 93.5%; with `COc1cc(CNC(=O)C2C(C(=O)NCc3ccc(O)c(OC)c3)[C@H]3C=C[C@@H]2C3)ccc1O` (stereo in doubt; cis), 16.4%; with `COc1cc(CNC(=O)C2C(C(=O)NCc3ccc(O)c(OC)c3)[C@H]3C=C[C@@H]2C3)ccc1O` (stereo in doubt; trans), 37.2%.
Turning to `COc1cc(CNC(=O)/C=C(\C)CC/C=C(\C)CCC=C(C)C)ccc1O`, the EC50 in assay [2] is 0.501 nM. Also, in assay [1], the Response turned out to be 79.9%.
As to `COc1cc(CNC(=O)CCCCCCCCCCCCCCCCCCC(=O)NCc2ccc(O)c(OC)c2)ccc1O`, the response in assay [2] was half-maximal at 501 nM (EC50). The compound further showed a Response in assay [1] of 83.4%.
In turn, `CCCCCCCCC#CCCCCCCCC(=O)NCc1ccc(O)c(OC)c1` had an EC50 in assay [2] of 12.6 nM. Besides, the Response in assay [1] was 73.7%.
`CCCCCC[C@@H](O)CC1CC1CCCCCCCC(=O)NCc1ccc(O)c(OC)c1` (some centres not stated): in assay [2], the EC50 was 5.01 nM. This compound yielded a Response in assay [1] of 98%.
On the same counts, the results for `COc1cc(CNC(=O)CCCCCCCCC2CC2)ccc1O` are 3.16 nM and 96.2%.
As for `COc1cc(CNC(=O)/C=C(\C)CCC[C@H](C)CCC[C@H](C)CCCC(C)C)ccc1O`, it took 2 nM to reach a half-maximal effect in assay [2] (EC50). Moreover, the Response in assay [1] amounted to 85%.
Compound `CCCCCC[C@@H](O)CCCCCCCCCCC(=O)NCc1ccc(O)c(OC)c1` gave an EC50 in assay [2] of 5.01 nM. This compound displayed a Response in assay [1] of 69.7%.
